GASC-1 inh: human JMJD2C demethylase inhibition; Q9H3R0; GST-JMJD2C(1-420) H3K9me3 demethylation, DELFIA europium; inhibition, % at 2.35 µM; actives 0.069% (n = 330,000); AID 2099;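 active means more than half of a compound's replicate wells show inhibition beyond 50%, single wells judged on their own value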;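 further: signal counts dimethyl H3K9 product captured on neutravidin plate; 0% = median of DMSO wells and 100% = 0.3 times that DMSO median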
GC-A act: GC-A (human) enzyme activation; activation, % at 10 µM; P16066; HEK293 GC-A cells, cGMP TR-FRET, EC30 ANP; 0% at EC30 ANP, 100% saturating ANP; actives 0.14% (n = 370,000); in the data active means activation above about 40%
aDG glyco act: alpha-DG glycosylation activation; actives 0.22% (n = 360,000); Pro5-aDG cells, alpha-DG glycosylation AlphaScreen (IIH6); 0% Pro5, 100% B10-LARGE cell signal; activation, % at 10 µM; AID 624168;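 active means activation of at least 8% versus controls, or a plate z-score of at least 8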;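 further: Pro5 are CHO cells carrying HIG-tagged alpha-DG that lacks glycosylation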
NR3A LBD binder: modulators (binders) of human NR3A ligand-binding domain. AID 1259313. actives 2.5% (n = 340,000). Tm shift relative to glycine control, % at 25 µM. NR3A LBD differential scanning fluorimetry, Tm shift; 0% = protein alone, 100% = glycine-bound protein;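 active means melting temperature shift of at least 10% of the positive control shift, at one fixed dose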
Lipid droplet: hepatic lipid droplet formation modulation. AML12 mouse hepatocytes, oleate lipid droplets, BODIPY imaging. inhibition, % at 6.5 µM. actives 0.4% (n = 240,000). AID 1656;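 active means lipid droplet intensity inhibited by at least 50%, with more than 500 cells counted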
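Material: mouse AML12 hepatocyte cell line, fixed after treatment; Timing: compound with oleate, overnight; Technique: high-content imaging of BODIPY-stained droplets and DAPI nuclei; Probe or stimulus: oleate, 100 µM final; Dosing: compound at 6.5 µM only.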
GC-B act: GC-B (human) receptor activation; activation, % at 10 µM; actives 0.11% (n = 370,000); AID 1920062; HEK293-GC-B cells, CNP EC30, cGMP TR-FRET; 0% at EC30 CNP, 100% saturating CNP;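 active means activation at 10 µM reaching about 35% in either raw or pattern-adjusted values, limit read from the data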
Active calls of the source: *; / = not tested or not shown. The list is not random: actives were taken first. Their share in the collection is about 3%.

SMILES	GASC-1 inh	GC-A act	aDG glyco act	NR3A LBD binder	Lipid droplet	GC-B act
Cc1ccc(Nc2nc3ccccc3o2)cc1F	-5	9	0	12*	16	-7
CCOC(=O)c1c(C)[nH]c(C(=O)OC(C)C(=O)Nc2ccccc2OC)c1C (stereo unspecified)	-20	1	0	-4	0	4
N/C(=N\OC(=O)/C=C/c1ccccc1)c1ccncc1	-1	2	0	-9	10	1
O=C(Nc1nnc(Cc2ccc(Cl)cc2)s1)c1cccs1	9	2	0	12*	10	0
COc1ccc(C=NNc2ccc([N+](=O)[O-])cc2S(=O)(=O)Nc2ccccc2C(=O)O)cc1OC	1	6	0	31*	/	-8
O=C(Nn1c(O)c(C=C2N=c3ccccc3=N2)sc1=S)c1ccccc1Cl	-20	3	0	23*	6	-1
COC(=O)c1cc(NC(=O)COC(=O)CCc2c[nH]c3ccccc23)cc(C(=O)OC)c1	/	-15	0	11*	/	-6
O=C(N/N=C/c1cn(-c2ccccc2)nc1-c1cccs1)c1ccc(Cl)cc1	1	3	0	27*	/	4
O=C(CCN1C(=O)S/C(=C\C=C\c2ccccc2)C1=O)Nc1ccc(O)cc1	5	6	0	13*	-6	-2
O=C(O)c1ccc(-c2nc(-c3ccccc3)cs2)cc1	-3	4	0	3	-7	-7
O=S(=O)(N/N=C/c1c(F)cccc1Cl)c1ccccc1	-2	1	2	10*	/	-5
Cc1nc2ccc(S(=O)(=O)NCC(=O)NCc3ccc(F)cc3)cc2s1	/	3	/	/	/	3
O=C(CSc1nnc(-c2cccnc2)n1-c1ccccc1)Nc1cccc2ccccc12	/	-7	/	/	/	-7
O=C1NN(c2ccccc2)C(=O)/C1=C/c1ccc(Sc2ccc(Cl)cc2)o1	15	0	2.6*	-2	9	-3
C=C(C)c1cccc(C(C)(C)NC(=O)Nc2cc(C)ccc2OC)c1	1	-23	0	-5	/	-16
O=C(Nc1cccc(-n2cnnn2)c1)c1cc(Cl)ccc1Cl	3	-1	0	-4	2	0
NC1=NC(=O)CC(C(=O)Nc2cccc3ccccc23)S1 (stereo unspecified)	-2	/	0	0	2	/
CC(=O)C1=C(C)N(Cc2ccc(F)cc2)C(=S)NC1c1cccc(F)c1 (stereo unspecified)	/	-1	/	/	/	0
CCCCOCCCNC(=O)C[C@@H]1C(=O)N(CCc2ccc(Cl)cc2)C2=CCCCC[C@]21C(=O)OC	/	0	/	/	/	4
NS(=O)(=O)c1cccc(NC(=O)COC(=O)c2ccc(S(=O)(=O)N3CCOCC3)cc2)c1	/	7	0	0	/	2
COc1cc(NC(=O)CN2CCN(c3ccccc3F)CC2)c(C)cc1[N+](=O)[O-]	-2	1	0	15*	-14	1
CCOc1ccc(C(NC(=O)/C=C/c2ccco2)c2ccc(OC)c(OC)c2)cc1 (stereo unspecified)	7	1	1	10*	-2	0
CC1CCCC(NC(=O)c2cccc(S(=O)(=O)N3CCOCC3)c2)C1C (stereo unspecified)	/	0	2	/	/	2
CCOC(=O)c1sc(/N=C/c2ccc(O)cc2O)cc1C	0	0	0	14*	-64	2
Cc1ccc(-n2cc(C(=O)c3cc(Cl)ccc3O)cc(C#N)c2=O)cc1	6	-1	0	2	38	0
Cc1ccc(-c2csc(NC(=O)/C=C/c3cccs3)n2)cc1C	0	11	0	19*	-1	2
COc1ccccc1N=CC=C1OC(C)(C)C(C)(C)O1	5	1	-1	1	-1	4
CC1(C(=O)Nc2ccc3c(c2)OCCO3)CN(S(C)(=O)=O)CC(=O)N1Cc1cccs1 (stereo unspecified)	/	1	0	/	/	6

Source: PubChem BioAssay
